Most compounds without a hit are left out; they make up all but 2.1% or so of the library.
LMPTP inh: blocks human LMPTP phosphatase | P24666 | recombinant LMPTP-A, OMFP fluorogenic substrate, fluorescence intensity | inhibition, % at 20 µM | 360,000 tested, 0.22% active;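 active means compounds that cut the enzyme signal by at least half of the control window in the single-dose screen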;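 further: plate controls were DMSO wells with enzyme plus substrate for no effect and substrate without enzyme for full effect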
Target sequence (P24666 whole entry, looked up): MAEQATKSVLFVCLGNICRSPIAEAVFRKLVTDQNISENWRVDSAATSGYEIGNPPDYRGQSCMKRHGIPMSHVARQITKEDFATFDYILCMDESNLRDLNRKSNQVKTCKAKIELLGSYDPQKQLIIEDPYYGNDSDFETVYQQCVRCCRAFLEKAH
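Test system – LMPTP-A phosphatase enzyme · Quantity – 0.625 nM LMPTP-A final · Reagent – OMFP substrate, 400 µM final · Dosing – one test concentration per compound, 20 µM, with 3% DMSO overall · Timing – 50 min enzyme reaction at room temperature, protected from light · Detection – fluorescence intensity · Controls – substrate-only low control, DMSO enzyme-plus-substrate high control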
DNMT1 inh: blocks human DNA methyltransferase DNMT1; inhibition (reported as % activation of signal), % at 10 µM; AID 588458; P26358; DNMT1 molecular beacon, Hinp1I cleavage, fluorescence; 360,000 tested, 0.83% active; in the data active means inhibition above about 50%
SUMO1-SIM PPI: modulators of human SUMO1-mediated protein-protein interactions | SUMO1 binding to a labelled peptide, TR-FRET, 1 h | 360,000 tested, 0.33% active | inhibition, % at 20 µM; in the data active means inhibition above about 37%
Target sequence (P63165 whole entry, looked up): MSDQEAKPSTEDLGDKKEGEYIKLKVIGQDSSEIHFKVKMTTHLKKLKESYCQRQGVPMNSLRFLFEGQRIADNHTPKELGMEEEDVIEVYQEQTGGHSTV
Scp1 inh: inhibitors of human Scp-1 phosphatase; AID 493091; Recombinant Scp1, phosphopeptide, malachite green phosphate absorbance; 340,000 tested, 0.88% active; inhibition, % at 20 µM; Q9GZU7;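 active means inhibition above about 50% at 20 µM, limit read from the data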;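 further: plate controls were DMSO wells with enzyme for no effect and wells lacking enzyme for full effect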
Target sequence (Q9GZU7 76-261 limits assumed): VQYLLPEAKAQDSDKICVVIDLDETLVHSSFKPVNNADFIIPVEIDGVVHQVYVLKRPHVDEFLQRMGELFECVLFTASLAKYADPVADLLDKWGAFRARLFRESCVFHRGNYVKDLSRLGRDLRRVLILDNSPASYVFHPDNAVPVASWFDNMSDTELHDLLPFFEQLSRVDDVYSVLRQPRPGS
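assay system = SCP-1 phosphatase catalytic domain, residues 76-261 | buffer or medium = 50 mM Tris acetate pH 5.5, 0.005% Tween-20, 10 mM MgCl2 | incubation = enzyme reaction 45 min at room temperature, colour 5 min, stabilisation 30 min | signal = Phosphate-binding colour reagent, absorbance read at 630 nm | measure = % inhibition at 20 µM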
GRK2 aptamer HTS: blocks RNA aptamer binding to human GRK2; AID 488847; 330,000 tested, 0.59% active; P25098; bead flow cytometry, FAM-aptamer displacement from GRK2; inhibition of aptamer binding, % at 10 µM;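 active means inhibition of aptamer binding above 40%, roughly 3 SD of noise, on plates passing a quality check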;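 further: median bead fluorescence of bound FAM aptamer so fluorescent compounds give negative values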
STEP block: STEP (human) phosphatase inhibition; P54829; recombinant STEP, OMFP fluorogenic substrate, fluorescence; inhibition, % at 20 µM; 360,000 tested, 0.25% active; AID 588621;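 active means inhibition at 20 µM, scaled per plate between control wells, above about 37%, limit read from the data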;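 further: 0% = DMSO with enzyme and substrate and 100% = substrate only without enzyme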
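Test system: STEP tyrosine phosphatase / Reagent: OMFP at 25 µM / Doses: 20 µM, 1% DMSO / Read-out: percent inhibition scaled to no-enzyme and uninhibited-enzyme controls, plate-pattern corrected / Detection: FITC-channel fluorescence of OMFP product / Medium: Bis-Tris buffer pH 6.0, 2.5 mM DTT, 0.005% Tween 20 / Schedule: 20 min at room temperature, dark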
* hit, by the source's call.

Results for CC1=C(C(N)=O)C(c2cccnc2)n2nc(SCc3ccccc3Cl)nc2N1 (centres undefined) ?
LMPTP inh: 0; DNMT1 inh: -3; SUMO1-SIM PPI: 2; Scp1 inh: -4; GRK2 aptamer HTS: 1; STEP block: 0

What do the screens show for `Cc1ccc2c(c1)C1C=CCC1C(C(=O)O)N2` (centres undefined)?
GRK2 aptamer HTS: 68*

What do the screens show for `CCC(CC)C(=O)N(C)c1c(C)nc2c(OCCOc3ccc(F)cc3)cccn12`?
LMPTP inh: 0; DNMT1 inh: -9; SUMO1-SIM PPI: 0; STEP block: 0

Results for Cc1c(-c2ccc(Cl)cc2)oc(=O)c2c(N)n(-c3ccccc3)nc12 ?
LMPTP inh: 2; DNMT1 inh: 54*; SUMO1-SIM PPI: -2; Scp1 inh: -21; GRK2 aptamer HTS: 0; STEP block: 0

How did CN(CC(=O)Nc1ccc(Cl)cc1)C(=O)CN1C(=O)C2CCCCC2C1=O (centres undefined) do in these assays?
LMPTP inh: -2; DNMT1 inh: 4; SUMO1-SIM PPI: 5; STEP block: 1

How did O=C(NCCN1CCCC1)c1ccc(Cn2c(=S)[nH]c3cc4c(cc3c2=O)OCO4)cc1 do in these assays?
LMPTP inh: 54*; DNMT1 inh: 33; SUMO1-SIM PPI: 5; Scp1 inh: 0; GRK2 aptamer HTS: 0; STEP block: 4

How did O=C(O)c1cccc(Nc2nc(-c3ccc([N+](=O)[O-])cc3)nc3ccccc23)c1 do in these assays?
LMPTP inh: 52*; DNMT1 inh: -10; SUMO1-SIM PPI: -1; Scp1 inh: 41; GRK2 aptamer HTS: 1; STEP block: 13

How did Cc1ccc(F)c(S(=O)(=O)NC(=O)C2(C)CCN2C(=O)Cc2ccccc2)c1 (centres undefined) do in these assays?
LMPTP inh: -1; DNMT1 inh: -3; SUMO1-SIM PPI: 1; STEP block: 4

How did O=C(O)c1ccccc1-c1ccc(/C=C2\SC(=O)N(c3ccccc3)C2=O)o1 do in these assays?
LMPTP inh: 1; DNMT1 inh: 14; SUMO1-SIM PPI: -12; Scp1 inh: 26; GRK2 aptamer HTS: 11; STEP block: 10

What do the screens show for `COc1cccc2c1C(=O)c1c(O)c3c(c(O)c1C2=O)C[C@@](O)(C(=O)CO)C[C@@H]3O[C@H]1C[C@H](N)[C@@H](O)[C@H](C)O1`?
LMPTP inh: 14; DNMT1 inh: -176; SUMO1-SIM PPI: 97*; Scp1 inh: -14; GRK2 aptamer HTS: 14; STEP block: -4

Results for COC(=O)C(C)N1C(=O)S/C(=C\c2ccc(-c3ccc(C(=O)O)cc3C)o2)C1=O (centres undefined) ?
LMPTP inh: 2; DNMT1 inh: 19; SUMO1-SIM PPI: -3; Scp1 inh: 64*; GRK2 aptamer HTS: 3; STEP block: 8

How did COc1ccc(Cn2c(=O)[nH]c3cc(C(=O)N4CCN(c5ccc(C(C)=O)cc5)CC4)ccc3c2=O)cc1 do in these assays?
LMPTP inh: 1; DNMT1 inh: -2; SUMO1-SIM PPI: 57*; Scp1 inh: -4; GRK2 aptamer HTS: 1; STEP block: 0

Results for CCN1CCc2nc(N)sc2C1 ?
LMPTP inh: 1; DNMT1 inh: -2; SUMO1-SIM PPI: -2; Scp1 inh: -12; GRK2 aptamer HTS: 2; STEP block: 96*

Results for CN(C)/C=C1\C=C2C(=O)c3ccccc3N2C1=O ?
LMPTP inh: -72; DNMT1 inh: active; SUMO1-SIM PPI: -158; Scp1 inh: -16; GRK2 aptamer HTS: 0; STEP block: inactive

What do the screens show for `Nc1ccc2cc3ccccc3cc2c1`?
LMPTP inh: 3; DNMT1 inh: -4; SUMO1-SIM PPI: -20; Scp1 inh: -3; STEP block: -61

How did O=C(NN=Cc1ccc2c(c1)CCN2)c1cccs1 do in these assays?
LMPTP inh: 1; DNMT1 inh: -3; SUMO1-SIM PPI: -5; STEP block: 1

What do the screens show for `O=C(Nc1cccc(S(=O)(=O)NC2=NCCCCC2)c1)c1cc(-c2ccco2)nc2ccccc12`?
LMPTP inh: 35; DNMT1 inh: 97*; SUMO1-SIM PPI: 12; Scp1 inh: 90*; GRK2 aptamer HTS: 4; STEP block: 0

How did Cc1cc(C)n(/N=C/c2c[nH]c3ccccc23)c(=O)c1 do in these assays?
LMPTP inh: -2; DNMT1 inh: 1; SUMO1-SIM PPI: -1; Scp1 inh: 7; GRK2 aptamer HTS: 2; STEP block: -4

What do the screens show for `Cn1c(-c2ccc(F)cc2)cc2onc(-c3c(F)cccc3Cl)c2c1=O`?
Scp1 inh: -7; GRK2 aptamer HTS: 52*

Results for O=C(NCCCN1CCOCC1)c1sc2cc([N+](=O)[O-])ccc2c1Cl ?
LMPTP inh: 3; DNMT1 inh: -10; SUMO1-SIM PPI: -26; Scp1 inh: -1; GRK2 aptamer HTS: 1; STEP block: 93*

Results for CCN(C)C1CN(Cc2cn(Cc3ccc(C(F)(F)F)cc3)nn2)S(=O)(=O)C1 (centres undefined) ?
LMPTP inh: -1; SUMO1-SIM PPI: 1

How did CCOc1cccc(CNn2cnnc2)c1OCc1ccccc1Cl do in these assays?
LMPTP inh: -2; DNMT1 inh: 0; SUMO1-SIM PPI: 0; Scp1 inh: 6; GRK2 aptamer HTS: 3; STEP block: -3

What do the screens show for `COc1cccc(N=C2NC(=O)/C(=C/c3cc([N+](=O)[O-])ccc3O)S2)c1`?
LMPTP inh: 88*; DNMT1 inh: 3; SUMO1-SIM PPI: -5; Scp1 inh: 44; GRK2 aptamer HTS: 6; STEP block: 50*

How did CC1=C(C(=O)N(C(C)C)C(C)C)CC(CC(=O)NCc2cccc3ccccc23)C(=O)N1CCC1=CCCCC1 (centres undefined) do in these assays?
LMPTP inh: 5; DNMT1 inh: -15; SUMO1-SIM PPI: 2; STEP block: -2

Results for CCC(=O)N1CCC1(C)C(=O)Nc1nccs1 (centres undefined) ?
LMPTP inh: -3; DNMT1 inh: 2; SUMO1-SIM PPI: 12; STEP block: 1

What do the screens show for `Cc1nn(CCC(=O)O)c2nc(-c3cccnc3)cc(C(F)(F)F)c12`?
LMPTP inh: 0; DNMT1 inh: 4; SUMO1-SIM PPI: 1; Scp1 inh: 1; GRK2 aptamer HTS: 1; STEP block: 6

Results for CCOC(=O)N1CCC(NC(=O)c2cc3c(-c4ccc(Cl)cc4)nn(C)c3s2)CC1 ?
LMPTP inh: 1; DNMT1 inh: -14; SUMO1-SIM PPI: 73*; Scp1 inh: -15; GRK2 aptamer HTS: 1; STEP block: 3

How did CCN1/C(=C/C=C/C=C/c2sc3ccccc3[n+]2CC)Sc2ccccc21 do in these assays?
GRK2 aptamer HTS: 89*

Assay outcomes from PubChem BioAssay.
